Drawing on ChEMBL document CHEMBL1208695, “Propenylamide and propenylsulfonamide cephalosporins as a novel class of anti-MRSA beta-lactams” (Bioorg Med Chem Lett, 2010), this text covers MIC and IC50 for 18 compounds.

Assay [1] deals with Escherichia coli. The experiment in a line: Antibacterial activity against Escherichia coli UB1005. Type of assay: functional.
Assay [2] relates to Staphylococcus aureus. Put plainly: Antibacterial activity against Staphylococcus aureus ATCC 25923. In kind it is functional.
Assay [3] in a line: Inhibition of Staphylococcus epidermidis PBP2. The method, boiled down: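 Enzyme: purified recombinant PBP2' from Staphylococcus epidermidis, used as the inhibition target.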
Assay [4] deals with Streptococcus pneumoniae. Put plainly: Antibacterial activity against Streptococcus pneumoniae R6. Type of assay: functional.
Assay [5] deals with Staphylococcus aureus. The experiment in a line: Antibacterial activity against Staphylococcus aureus COL expressing beta-lactamase in presence of Sulbactam. In kind it is functional.
For assay [6], the system named is Staphylococcus aureus. The experiment in a line: Antibacterial activity against Staphylococcus aureus COL expressing beta-lactamase. Type of assay: functional.
Assay [7] concerns Staphylococcus aureus. The experiment in a line: Antibacterial activity against beta-lactamase deficient Staphylococcus aureus COL. Type of assay: functional.
The subject of assay [8] is Staphylococcus aureus. The experiment in a line: Antibacterial activity against Staphylococcus aureus 887 expressing beta-lactamase. Type of assay: functional.

SMILES strings stand for the structures. Converted amounts (≈) assume the structure as drawn. Some results are limits rather than exact numbers.

By MIC is commonly meant the smallest concentration in the dilution series that meets the test's criterion for growth inhibition. A word on the IC50: it is the concentration that inhibits the measured activity by half. The low end stands for greater potency in that assay, the high end for weaker potency in that assay. Regarding `O=C(CSc1ccc2ccccc2c1)N[C@@H]1C(=O)N2C(C(=O)O)=C(/C=C/CNC(=O)c3cccnc3)CS[C@H]12`, the MIC is greater than 32 µg/mL in assay [1]; 0.13 µg/mL (≈ 0.232 µM) in assay [2]; no more than 0.06 µg/mL in assay [4]; 1 µg/mL in assay [5]; greater than 32 µg/mL in assay [6]; 4 µg/mL (≈ 7.13 µM) in assay [7]. In addition, the MIC in assay [8] amounted to 1 µg/mL (≈ 1.78 µM). In assay [3], this compound showed an IC50 of 31 µM.

Regarding `CN(C)CC(=O)NC/C=C/C1=C(C(=O)O)N2C(=O)[C@@H](NC(=O)CSc3ccc4ccccc4c3)[C@H]2SC1`, the MIC in assay [1] was greater than 32 µg/mL; in assay [2], no more than 0.06 µg/mL; in assay [4], no more than 0.06 µg/mL; in assay [5], 4 µg/mL; in assay [6], 32 µg/mL (≈ 59.2 µM); in assay [7], 4 µg/mL (≈ 7.4 µM). The compound also returned an MIC in assay [8] of 1 µg/mL (≈ 1.85 µM). This compound also had an IC50 in assay [3] of 50 µM.

As to `O=C(CSc1ccc2ccccc2c1)N[C@@H]1C(=O)N2C(C(=O)O)=C(/C=C/CNC(=O)C3CC3)CS[C@H]12`, the MIC was greater than 32 µg/mL in assay [1]; no more than 0.06 µg/mL in assay [2]; no more than 0.06 µg/mL in assay [4]; 16 µg/mL (≈ 30.6 µM) in assay [6]; 1 µg/mL (≈ 1.91 µM) in assay [7]; 0.5 µg/mL (≈ 0.955 µM) in assay [8].

On to `O=C(CSc1ccc2ccccc2c1)N[C@@H]1C(=O)N2C(C(=O)O)=C(/C=C/CNS(=O)(=O)c3ccccc3)CS[C@H]12`, for which the MIC is greater than 32 µg/mL in assay [1]; no more than 0.06 µg/mL in assay [2]; no more than 0.06 µg/mL in assay [4]; 32 µg/mL (≈ 53.7 µM) in assay [6]; 1 µg/mL (≈ 1.68 µM) in assay [7]; 2 µg/mL (≈ 3.36 µM) in assay [8]. The compound also yielded an IC50 in assay [3] of 20 µM.

Regarding `CCS(=O)(=O)NC/C=C/C1=C(C(=O)O)N2C(=O)[C@@H](NC(=O)CSc3ccc4ccccc4c3)[C@H]2SC1`, the MIC in assay [1] was greater than 32 µg/mL; in assay [2], no more than 0.06 µg/mL; in assay [4] it was no more than 0.06 µg/mL; in assay [6], greater than 32 µg/mL; in assay [7], 8 µg/mL (≈ 14.6 µM); in assay [8] it was 2 µg/mL (≈ 3.65 µM). Besides, in assay [3], the midpoint of inhibition, the IC50, lay at 22 µM.

With `O=C(CSc1ccc2ccccc2c1)N[C@@H]1C(=O)N2C(C(=O)O)=C(/C=C/CNS(=O)(=O)c3csc(Cl)c3)CS[C@H]12`, the MIC in assay [1] is greater than 32 µg/mL; in assay [2], no more than 0.06 µg/mL; in assay [4] it was no more than 0.06 µg/mL; in assay [5], 1 µg/mL; in assay [6], 16 µg/mL (≈ 25.1 µM); in assay [7], 1 µg/mL (≈ 1.57 µM). The compound further displayed an MIC in assay [8] of 0.5 µg/mL (≈ 0.786 µM). In addition, in assay [3], the IC50 was found to be 2 µM.

In the case of `CN1CCCC1C(=O)NC/C=C/C1=C(C(=O)O)N2C(=O)[C@@H](NC(=O)Cc3ccccc3)[C@H]2SC1` (stereo partly specified), the MIC in assay [1] is greater than 32 µg/mL; in assay [2], 0.25 µg/mL (≈ 0.516 µM); in assay [4], no more than 0.06 µg/mL; in assay [6], greater than 32 µg/mL; in assay [7], greater than 32 µg/mL; in assay [8] it was 8 µg/mL (≈ 16.5 µM).

`O=C(Cc1ccccc1)N[C@@H]1C(=O)N2C(C(=O)O)=C(/C=C/CNC(=O)c3cccnc3)CS[C@H]12`: the MIC is greater than 32 µg/mL in assay [1]; no more than 0.06 µg/mL in assay [2]; no more than 0.06 µg/mL in assay [4]; greater than 32 µg/mL in assay [6]; greater than 32 µg/mL in assay [7].

`O=C(Cc1ccccc1)N[C@@H]1C(=O)N2C(C(=O)O)=C(/C=C/CNS(=O)(=O)c3ccccc3)CS[C@H]12`: the MIC in assay [1] was greater than 32 µg/mL; in assay [2], 0.5 µg/mL (≈ 0.974 µM); in assay [4], 0.13 µg/mL (≈ 0.253 µM); in assay [6], greater than 32 µg/mL; in assay [7] it was greater than 32 µg/mL; in assay [8] it was 16 µg/mL (≈ 31.2 µM).

As for `O=C(Cc1ccccc1)N[C@@H]1C(=O)N2C(C(=O)O)=C(/C=C/CNS(=O)(=O)c3csc(Cl)c3)CS[C@H]12`, the MIC in assay [1] is greater than 32 µg/mL; in assay [2] it was 0.13 µg/mL (≈ 0.235 µM); in assay [4], no more than 0.06 µg/mL; in assay [6], greater than 32 µg/mL; in assay [7], 32 µg/mL (≈ 57.8 µM); in assay [8], 2 µg/mL (≈ 3.61 µM).

As to `CO/N=C(\C(=O)N[C@@H]1C(=O)N2C(C(=O)O)=C(/C=C/CNC(=O)C3CCCN3C)CS[C@H]12)c1csc(N)n1` (stereo partly specified), the MIC in assay [1] is 1 µg/mL (≈ 1.82 µM); in assay [2] it was 2 µg/mL (≈ 3.64 µM); in assay [4] it was no more than 0.06 µg/mL; in assay [6], greater than 32 µg/mL; in assay [7] it was greater than 32 µg/mL; in assay [8], 8 µg/mL (≈ 14.6 µM). The compound also returned a half-maximal inhibitory concentration (IC50) in assay [3] greater than 500 µM.

On to `CO/N=C(\C(=O)N[C@@H]1C(=O)N2C(C(=O)O)=C(/C=C/CNC(=O)c3cccnc3)CS[C@H]12)c1csc(N)n1`, for which the MIC in assay [1] is 0.25 µg/mL (≈ 0.46 µM); in assay [2], 4 µg/mL (≈ 7.36 µM); in assay [4], no more than 0.06 µg/mL; in assay [6], greater than 32 µg/mL; in assay [7], greater than 32 µg/mL; in assay [8] it was 8 µg/mL (≈ 14.7 µM). The concentration for half-maximal inhibition (IC50) in assay [3] is greater than 500 µM.

As for `CO/N=C(\C(=O)N[C@@H]1C(=O)N2C(C(=O)O)=C(/C=C/CNS(=O)(=O)c3cccnc3)CS[C@H]12)c1csc(N)n1`, the MIC in assay [1] was 1 µg/mL (≈ 1.73 µM); in assay [2], 1 µg/mL (≈ 1.73 µM); in assay [4] it was no more than 0.06 µg/mL; in assay [6] it was greater than 32 µg/mL; in assay [7] it was greater than 32 µg/mL; in assay [8], 2 µg/mL (≈ 3.45 µM). Also, the IC50 in assay [3] turned out to be 235 µM.

Turning to `Nc1nc(/C(=N/O)C(=O)N[C@@H]2C(=O)N3C(C(=O)O)=C(/C=C/CNS(=O)(=O)c4ccccc4)CS[C@H]23)c(Cl)s1`, the MIC in assay [1] is greater than 32 µg/mL; in assay [2] it was 0.5 µg/mL (≈ 0.835 µM); in assay [4], 0.25 µg/mL (≈ 0.417 µM); in assay [6], 16 µg/mL (≈ 26.7 µM); in assay [7], 8 µg/mL (≈ 13.4 µM); in assay [8], 1 µg/mL (≈ 1.67 µM). Moreover, inhibition in assay [3] was half-maximal at 6 µM (IC50).

On to `Nc1nc(/C(=N/O)C(=O)N[C@@H]2C(=O)N3C(C(=O)O)=C(/C=C/CNS(=O)(=O)c4cccnc4)CS[C@H]23)c(Cl)s1`, for which the MIC in assay [1] is 16 µg/mL (≈ 26.7 µM); in assay [2] it was 2 µg/mL (≈ 3.33 µM); in assay [4], no more than 0.06 µg/mL; in assay [6], 32 µg/mL (≈ 53.3 µM); in assay [7], 16 µg/mL (≈ 26.7 µM); in assay [8], 4 µg/mL (≈ 6.67 µM). In addition, in assay [3], half-maximal inhibition (IC50) required 12 µM.

Consider `CN1CCCC1C(=O)NC/C=C/C1=C(C(=O)O)N2C(=O)[C@@H](NC(=O)CSc3ccc4ccccc4c3)[C@H]2SC1` (stereo partly specified), for which the MIC in assay [1] is greater than 32 µg/mL; in assay [2], 0.13 µg/mL (≈ 0.229 µM); in assay [4], 0.13 µg/mL (≈ 0.229 µM); in assay [5], 1 µg/mL; in assay [6], greater than 32 µg/mL; in assay [7] it was 4 µg/mL (≈ 7.06 µM). For the same compound, the MIC in assay [8] turned out to be 1 µg/mL (≈ 1.76 µM).

Regarding `CC1(C)S[C@@H]2[C@H](NC(=O)[C@H](N)c3ccc(O)cc3)C(=O)N2[C@H]1C(=O)O` [AMOXICILLIN], the MIC in assay [1] was 8 µg/mL (≈ 21.9 µM); in assay [2] it was 0.25 µg/mL (≈ 0.684 µM); in assay [4], no more than 0.06 µg/mL; in assay [6], greater than 32 µg/mL; in assay [7], 32 µg/mL (≈ 87.6 µM); in assay [8] it was 32 µg/mL (≈ 87.6 µM).

With `CC(=O)OCC1=C(C(=O)O)N2C(=O)[C@@H](NC(=O)Cc3cccs3)[C@H]2SC1` [CEPHALOTHIN], the MIC in assay [1] was 8 µg/mL (≈ 20.2 µM); in assay [2] it was 0.25 µg/mL (≈ 0.631 µM); in assay [4], 0.125 µg/mL (≈ 0.315 µM); in assay [6], greater than 32 µg/mL; in assay [7] it was greater than 32 µg/mL; in assay [8], 0.5 µg/mL (≈ 1.26 µM).
